The source of these data is ChEMBL document CHEMBL1764975, “A new DNA gyrase inhibitor subclass of the cyclothialidine family based on a bicyclic dilactam-lactone scaffold. Synthesis and antibacterial properties” (J Med Chem, 2011).

Data set [1] concerns Escherichia coli. The data set is described as follows: Inhibition of Escherichia coli DNA gyrase A2B2 complex after 30 mins by supercoiling assay.
The next data set relates to Enterococcus faecium. The data set can be described thus: Antimicrobial activity against multidrug-resistant Enterococcus faecium after 18 hrs by agar dilution method. In kind it is functional. Put shortly:
(§1)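 Agar dilution on Mueller-Hinton agar, inoculum 10⁴ CFU/spot, against panels of multiresistant clinical strains (S. aureus 11, E. faecalis 16, E. faecium 23). MIC_50/90 in μg/mL taken as the minimum concentration inhibiting at least 50% or 90% of the strains tested.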

Data set [2] concerns Staphylococcus aureus. The data set can be described thus: Antimicrobial activity against multidrug-resistant Staphylococcus aureus after 18 hrs by agar dilution method. In kind it is functional. The gist of the method:
as §1
In general terms: In agar dilution, organisms are placed on agar that contains the substance at set levels.

The subject of data set [3] is Enterococcus faecalis. The data set is described as follows: Antimicrobial activity against multidrug-resistant Enterococcus faecalis after 18 hrs by agar dilution method. In kind it is functional. Put shortly:
as §1

Data set [4] has as its system Staphylococcus aureus. The data set is described as follows: Antimicrobial activity against Staphylococcus aureus Smith infected in iv dosed septicaemia Swiss albino mouse model after 4 days. In kind it is functional. The note with it: 96 h. The gist of the method: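 Septicaemia model in mice infected with S. aureus Smith, compound given iv. In experiments with 0-1 survivors among 5-10 control mice, ED₅₀ (mg/kg) taken as lowest dose giving 3-5 survivors out of 5 infected mice.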

Data set [5] deals with Escherichia coli. The data set is described as follows: Antimicrobial activity against Escherichia coli 25922 after 18 hrs by agar dilution method. The data set is classed as functional. Particulars: Escherichia coli, 25922, 18 h. The gist of the method:
(§2)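 Agar dilution on Mueller-Hinton medium, inoculum 10⁴ CFU/spot; MIC is the minimum inhibitory concentration against the named strain.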

The test system of data set [6] is Stenotrophomonas maltophilia. The data set is described as follows: Antimicrobial activity against Xanthomonas maltophilia IAC 739 after 18 hrs by agar dilution method. In kind it is functional. The note with it: IAC 739, 18 h. The gist of the method:
as §2

Data set [7] concerns Staphylococcus aureus. The data set can be described thus: (§3) Antimicrobial activity against Staphylococcus aureus Smith after 18 hrs by agar dilution method. The data set is classed as functional. Put shortly:
as §2

The next data set relates to Streptococcus pneumoniae. The data set can be described thus: Antimicrobial activity against multidrug-resistant Streptococcus pneumoniae after 18 hrs by agar dilution method. The data set is classed as functional. The gist of the method:
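Agar dilution on IsoSensitest agar supplemented with sheep blood (5% v/v), inoculum 10⁴ CFU/spot, against 21 multiresistant S. pneumoniae strains. MIC_50/90 in μg/mL taken as the minimum concentration inhibiting at least 50% or 90% of the strains.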

Data set [8] concerns Staphylococcus aureus. The data set can be described thus: Plasma shift, ratio of MIC for Staphylococcus aureus Smith in presence of mouse plasma to MIC for Staphylococcus aureus Smith in absence of mouse plasma. In kind it is functional. The gist of the method:
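Agar dilution MICs against S. aureus Smith were run on BHI agar mixed 1:1 with mouse plasma and on plain BHI agar. The plasma shift is the MIC with plasma divided by the MIC on BHI agar alone.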

The next data set has as its system Haemophilus influenzae. The data set can be described thus: Antimicrobial activity against multidrug-resistant Haemophilus influenzae after 18 hrs by agar dilution method. In kind it is functional. Put shortly:
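Agar dilution on Haemophilus test medium, inoculum 10⁵ CFU/spot, against 21 multiresistant H. influenzae strains. MIC_50/90 in μg/mL taken as the minimum concentration inhibiting at least 50% or 90% of the strains.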

Data set [9] concerns Staphylococcus aureus. The data set is described as follows: Antimicrobial activity against Staphylococcus aureus ATCC 25923 after 18 hrs by agar dilution method. In kind it is functional. The note with it: ATCC 25923, 18 h. Put shortly: as §2
A further data set relates to Moraxella catarrhalis. The data set is described as follows: Antimicrobial activity against multidrug-resistant Moraxella catarrhalis after 18 hrs by agar dilution method. In kind it is functional. The gist of the method: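 Agar dilution on Mueller-Hinton agar supplemented with sheep blood (5% v/v), inoculum 10⁵ CFU/spot, against 20 multiresistant M. catarrhalis strains. MIC_50/90 in μg/mL taken as the minimum concentration inhibiting at least 50% or 90% of the strains.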

The test system of data set [10] is Enterococcus faecalis. The data set is described as follows: Antimicrobial activity against Enterococcus faecalis 6 after 18 hrs by agar dilution method. The note with it: Enterococcus faecalis, 6, 18 h.
Data set [11] has as its system Staphylococcus epidermidis. The data set can be described thus: Antimicrobial activity against Staphylococcus epidermidis 16/2 after 18 hrs by agar dilution method. In kind it is functional. Particulars: 16/2, 18 h. The gist of the method:
as §2

A short description of data set [12]: Octanol-water partition coefficient, log D of the compound at pH 7.4 by shake-flask method. The data set is classed as physicochemical. Put shortly:
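Octanol/water partition measured by shake-flask at pH 7.4.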

The next data set concerns Streptococcus pyogenes. The data set can be described thus: Antimicrobial activity against Streptococcus pyogenes b15 after 18 hrs by agar dilution method. In kind it is functional. Particulars: b15, 18 h. The gist of the method: as §2
Data set [13] concerns Staphylococcus aureus. Described as §3. In kind it is functional. The gist of the method:
as §2
The source holds these as a separate data set.

Converted amounts (≈) assume the structure as drawn.

For `COc1cc(O)c2c(c1Br)C(=O)OCC(=O)NCC(=O)N[C@H](c1nc(C)no1)CSC2`, the MNEC in the data set on Escherichia coli [1] came to 0.02 µg/mL. Further, the MIC50 against Enterococcus faecium was found to be 0.5 µg/mL (≈ 0.97 µM); in the data set on Staphylococcus aureus [2], 4 µg/mL (≈ 7.76 µM); against Enterococcus faecalis [3], 0.25 µg/mL (≈ 0.485 µM); against Streptococcus pneumoniae, 0.5 µg/mL (≈ 0.97 µM); against Haemophilus influenzae, 1 µg/mL (≈ 1.94 µM); in the data set with Moraxella catarrhalis, 1 µg/mL (≈ 1.94 µM). Further, the MIC90 worked out at 0.5 µg/mL (≈ 0.97 µM) in the data set on Enterococcus faecium; 4 µg/mL (≈ 7.76 µM) in the data set on Staphylococcus aureus [2]; 0.5 µg/mL (≈ 0.97 µM) against Enterococcus faecalis [3]; 2 µg/mL (≈ 3.88 µM) with Streptococcus pneumoniae; 4 µg/mL (≈ 7.76 µM) against Haemophilus influenzae; 2 µg/mL (≈ 3.88 µM) against Moraxella catarrhalis. In the data set with Staphylococcus aureus [4], this molecule yielded an ED50 of 3 mg/kg. The MIC with Escherichia coli [5] is over 64 µg/mL; in data set [6], over 64 µg/mL; in the data set with Staphylococcus aureus [7] it was 1 µg/mL (≈ 1.94 µM); against Staphylococcus aureus [9] it was 4 µg/mL (≈ 7.76 µM); with Enterococcus faecalis [10], 0.5 µg/mL (≈ 0.97 µM); in data set [11] it was under 0.12 µg/mL. Also, the MIC was under 0.12 µg/mL with Streptococcus pyogenes and 1 µg/mL (≈ 1.94 µM) against Staphylococcus aureus [13]. For the same molecule, the Ratio with Staphylococcus aureus [8] is listed as 2. The molecule further yielded a logD in [12] of 1.4.
The molecule `COc1cc(O)c2c(c1C)C(=O)OCCCCC(=S)N[C@H](c1nc(CN)no1)CSC2.Cl` had an MNEC in the data set with Escherichia coli [1] of 0.002 µg/mL. In the data set with Staphylococcus aureus [4], this molecule gave an ED50 of 8.5 mg/kg. For the same molecule, the MIC was 64 µg/mL against Escherichia coli [5]; 4 µg/mL in [6]; 0.25 µg/mL against Staphylococcus aureus [7]; 0.5 µg/mL against Staphylococcus aureus [9]; 0.5 µg/mL in the data set on Enterococcus faecalis [10]; under 0.12 µg/mL in data set [11]. For the same molecule, the results for the MIC with Streptococcus pyogenes and against Staphylococcus aureus [13] were 0.5 µg/mL and 0.25 µg/mL, respectively. Moreover, the Ratio with Staphylococcus aureus [8] worked out at 4. The same molecule came in with a logD in data set [12] of 1.85.
`COc1cc(O)c2c(c1C)C(=O)OCC(=O)NCC(=O)N[C@H](c1nc(C)no1)CSC2` returned an MNEC with Escherichia coli [1] of 0.01 µg/mL. This molecule gave an ED50 with Staphylococcus aureus [4] of over 25 mg/kg. Moreover, the MIC was over 64 µg/mL with Escherichia coli [5]; over 64 µg/mL in data set [6]; 8 µg/mL (≈ 17.8 µM) against Staphylococcus aureus [7]; 32 µg/mL (≈ 71 µM) against Staphylococcus aureus [9]; 8 µg/mL (≈ 17.8 µM) in the data set with Enterococcus faecalis [10]; 1 µg/mL (≈ 2.22 µM) in data set [11]. In addition, the values for the MIC in the data set on Streptococcus pyogenes and against Staphylococcus aureus [13] were 2 µg/mL (≈ 4.44 µM) and 8 µg/mL (≈ 17.8 µM), respectively. In data set [12], this molecule returned a logD of 1.05.
With `COc1cc(O)c2c(c1Br)C(=O)OCCCCC(=S)N[C@H](c1nc(C)no1)CSC2`, in the data set on Escherichia coli [1], the MNEC came out at 0.005 µg/mL. Also, the ED50 with Staphylococcus aureus [4] was over 25 mg/kg. Moreover, the MIC is over 64 µg/mL in the data set on Escherichia coli [5]; 1 µg/mL (≈ 1.94 µM) in data set [6]; under 0.12 µg/mL with Staphylococcus aureus [7]; under 0.12 µg/mL in the data set on Staphylococcus aureus [9]; 0.12 µg/mL (≈ 0.232 µM) in the data set with Enterococcus faecalis [10]; under 0.12 µg/mL in data set [11]. Further, the MIC with Streptococcus pyogenes and in the data set on Staphylococcus aureus [13] was 0.12 µg/mL (≈ 0.232 µM) throughout. Further, in the data set on Staphylococcus aureus [8], the Ratio was determined as 8. In addition, the logD in [12] amounted to 3.23.
In turn, `COc1cc(O)c2c(c1C)C(=O)O[C@H](CO)CCC/C(S)=N/[C@H](c1nc(C)no1)CSC2` had an MNEC in the data set with Escherichia coli [1] of 0.005 µg/mL. Also, the MIC50 was determined as 1 µg/mL (≈ 2.08 µM) against Enterococcus faecium; 1 µg/mL (≈ 2.08 µM) against Staphylococcus aureus [2]; 1 µg/mL (≈ 2.08 µM) in the data set with Enterococcus faecalis [3]; 2 µg/mL (≈ 4.15 µM) in the data set on Streptococcus pneumoniae; 8 µg/mL (≈ 16.6 µM) against Haemophilus influenzae; 2 µg/mL (≈ 4.15 µM) against Moraxella catarrhalis. Moreover, the MIC90 with Enterococcus faecium was found to be 2 µg/mL (≈ 4.15 µM); in the data set on Staphylococcus aureus [2], 1 µg/mL (≈ 2.08 µM); against Enterococcus faecalis [3], 1 µg/mL (≈ 2.08 µM); with Streptococcus pneumoniae it was 4 µg/mL (≈ 8.31 µM); with Haemophilus influenzae, 8 µg/mL (≈ 16.6 µM); against Moraxella catarrhalis, 2 µg/mL (≈ 4.15 µM). The molecule further displayed an ED50 in the data set on Staphylococcus aureus [4] of 12.5 mg/kg. For the same molecule, in the data set with Staphylococcus aureus [13], 0.5 µg/mL (≈ 1.04 µM) was the least that counted as inhibitory (MIC).
In turn, `COc1cc(O)c2c(c1C)C(=O)OCCCCC(=O)N[C@H](c1nc(C)no1)CSC2` registered an MNEC in the data set on Escherichia coli [1] of 0.01 µg/mL. For the same molecule, the ED50 in the data set on Staphylococcus aureus [4] was over 25 mg/kg. The MIC was over 64 µg/mL in the data set on Escherichia coli [5]; 4 µg/mL (≈ 9.18 µM) in [6]; 0.25 µg/mL (≈ 0.574 µM) with Staphylococcus aureus [7]; 0.5 µg/mL (≈ 1.15 µM) in the data set on Staphylococcus aureus [9]; 0.5 µg/mL (≈ 1.15 µM) in the data set on Enterococcus faecalis [10]; 0.12 µg/mL (≈ 0.276 µM) in [11]. The MIC amounted to 1 µg/mL (≈ 2.3 µM) against Streptococcus pyogenes and 0.25 µg/mL (≈ 0.574 µM) with Staphylococcus aureus [13]. In addition, the Ratio in the data set on Staphylococcus aureus [8] came to 2. The logD in data set [12] stood at 1.99.

Usually ED50 stands for the dose that gives a 50% effect, or the effect in half of the subjects. Low readings indicate an effect at a small dose, high ones a need for a large dose. By MIC is commonly meant the least concentration at which growth counts as inhibited. What is called logD is lipophilicity at a set pH, counting ionised and neutral species. High values mean higher lipophilicity, low ones lower lipophilicity.
